In ChEMBL document CHEMBL1137524, “Synthesis and antibacterial activity of pyranmycin derivatives with N-1 and O-6 modifications” (2007):
Values after ≈ are worked out from the molar mass of the structure shown.

Key:
Format in all cases: functional
[1] = tested on: Escherichia coli; assay: Antibacterial activity against aminoglycoside-resistant Escherichia coli TG1 pTZ19U-3 after 12 to 18 hrs
Summary of the method: (§1)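 Broth microdilution MIC. Bacteria grown in Trypticase Soy broth at 35 °C for 1–2 h, adjusted with broth to A625 0.08–0.1, then 100 µL diluted into 10 mL broth. Wells received diluted inoculum plus 2-fold serial dilutions of compound. Incubated 35 °C for 12–18 h. MIC taken as lowest concentration inhibiting growth, in µg/mL.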

[2] = tested on: Escherichia coli; assay: Antibacterial activity against aminoglycoside-susceptible Escherichia coli TG1 after 12 to 18 hrs; summary of the method: as §1
[3] = tested on: Klebsiella pneumoniae; assay: Antibacterial activity against Klebsiella pneumoniae ATCC 700603 after 12 to 18 hrs
Summary of the method: (§2)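 Broth microdilution in Trypticase Soy broth. Bacteria grown at 35 °C for 1–2 h, adjusted with broth to A625 0.08–0.1, then diluted 100 µL into 10 mL broth. 50 µL inoculum was combined with 50 µL of 2-fold serial compound dilutions and incubated at 35 °C for 12–18 h. MIC taken as the lowest concentration inhibiting growth.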

[4] = tested on: Staphylococcus aureus; assay: Antibacterial activity against methicillin-resistant Staphylococcus aureus ATCC 33591 after 12 to 18 hrs; summary of the method: as §1
[5] = tested on: Escherichia coli; assay: Antibacterial activity against Escherichia coli ATCC 25922 after 12 to 18 hrs; summary of the method: as §1
[6] = tested on: Klebsiella pneumoniae; assay: Antibacterial activity against Klebsiella pneumoniae ATCC 13883 after 12 to 18 hrs; summary of the method: as §2
[7] = tested on: Escherichia coli; assay: Antibacterial activity against aminoglycoside-resistant Escherichia coli TG1 pSF815 after 12 to 18 hrs; summary of the method: as §1
[8] = tested on: Pseudomonas aeruginosa; assay: Antibacterial activity against Pseudomonas aeruginosa ATCC 27853 after 12 to 18 hrs; summary of the method: as §2

## C[C@H]1O[C@@H](O[C@@H]2[C@@H](OCCN)[C@H](NC(=O)[C@@H](O)CCN)C[C@H](N)[C@H]2O[C@H]2O[C@H](CN)[C@@H](O)[C@H](O)[C@H]2N)[C@H](O)[C@@H](O)[C@@H]1N
[1]
  MIC: 1 µg/mL (≈ 1.63 µM)
[2]
  MIC: 8 µg/mL (≈ 13.1 µM)
[3]
  MIC: 2 µg/mL (≈ 3.27 µM)
[4]
  MIC: ≥ 32 µg/mL
[5]
  MIC: 8 µg/mL (≈ 13.1 µM)
[6]
  MIC: 4 µg/mL (≈ 6.54 µM)
[7]
  MIC: 2 µg/mL (≈ 3.27 µM)
[8]
  MIC: 0.5 µg/mL (≈ 0.817 µM)

## NC[C@@H]1O[C@H](O[C@H]2[C@@H](O)[C@H](O[C@@H]3[C@@H](O)[C@H](N)C[C@H](N)[C@H]3O[C@H]3O[C@H](CN)[C@@H](O)[C@H](O)[C@H]3N)O[C@@H]2CO)[C@H](N)[C@@H](O)[C@@H]1O [FRAMYCETIN]
[1]
  MIC: ≥ 32 µg/mL
[2]
  MIC: 4 µg/mL (≈ 6.51 µM)
[3]
  MIC: 16 µg/mL (≈ 26 µM)
[4]
  MIC: ≥ 32 µg/mL
[5]
  MIC: 4 µg/mL (≈ 6.51 µM)
[6]
  MIC: 8 µg/mL (≈ 13 µM)
[7]
  MIC: 4 µg/mL (≈ 6.51 µM)
[8]
  MIC: 0.5 µg/mL (≈ 0.813 µM)

## NCC[C@H](O)C(=O)N[C@@H]1C[C@H](N)[C@@H](O[C@H]2O[C@H](CN)[C@@H](O)[C@H](O)[C@H]2N)[C@H](O[C@@H]2O[C@H](CO)[C@H](O)[C@H]2O)[C@H]1O [BUTIROSIN A]
[1]
  MIC: 0.5 µg/mL (≈ 0.9 µM)
[2]
  MIC: 1 µg/mL (≈ 1.8 µM)
[3]
  MIC: 1 µg/mL (≈ 1.8 µM)
[4]
  MIC: ≥ 32 µg/mL
[5]
  MIC: 4 µg/mL (≈ 7.2 µM)
[6]
  MIC: 1 µg/mL (≈ 1.8 µM)
[7]
  MIC: 0.5 µg/mL (≈ 0.9 µM)
[8]
  MIC: 1 µg/mL (≈ 1.8 µM)

## C[C@H]1O[C@@H](O[C@@H]2[C@@H](O)[C@H](N)C[C@H](N)[C@H]2O[C@H]2O[C@H](CN)[C@@H](O)[C@H](O)[C@H]2N)[C@H](O)[C@@H](O)[C@@H]1N
[1]
  MIC: ≥ 32 µg/mL
[2]
  MIC: 8 µg/mL (≈ 17.1 µM)
[3]
  MIC: 16 µg/mL (≈ 34.2 µM)
[4]
  MIC: ≥ 32 µg/mL
[5]
  MIC: 8 µg/mL (≈ 17.1 µM)
[6]
  MIC: 4 µg/mL (≈ 8.56 µM)
[7]
  MIC: 8 µg/mL (≈ 17.1 µM)
[8]
  MIC: 4 µg/mL (≈ 8.56 µM)

## CCCO[C@@H]1[C@@H](O[C@@H]2O[C@H](C)[C@@H](N)[C@H](O)[C@H]2O)[C@H](O[C@H]2O[C@H](CN)[C@@H](O)[C@H](O)[C@H]2N)[C@@H](N)C[C@H]1NC(=O)[C@@H](O)CCN
[1]
  MIC: ≥ 32 µg/mL
[2]
  MIC: 8 µg/mL (≈ 13.1 µM)
[5]
  MIC: ≥ 32 µg/mL
[7]
  MIC: ≥ 32 µg/mL

## NC[C@H]1O[C@H](O[C@H]2[C@H](O[C@@H]3O[C@H](CO)[C@@H](O)[C@H]3O)[C@@H](O)[C@H](N)C[C@@H]2N)[C@H](N)[C@@H](O)[C@@H]1O [RIBOSTAMYCIN]
[1]
  MIC: ≥ 32 µg/mL
[2]
  MIC: 4 µg/mL (≈ 8.8 µM)
[5]
  MIC: 8 µg/mL (≈ 17.6 µM)
[7]
  MIC: 4 µg/mL (≈ 8.8 µM)

## C[C@H]1O[C@@H](O[C@@H]2[C@@H](OCCO)[C@H](NC(=O)[C@@H](O)CCN)C[C@H](N)[C@H]2O[C@H]2O[C@H](CN)[C@@H](O)[C@H](O)[C@H]2N)[C@H](O)[C@@H](O)[C@@H]1N
[1]
  MIC: 16 µg/mL (≈ 26.1 µM)
[2]
  MIC: 2 µg/mL (≈ 3.26 µM)
[5]
  MIC: 16 µg/mL (≈ 26.1 µM)
[7]
  MIC: 8 µg/mL (≈ 13.1 µM)

## C[C@H]1O[C@@H](O[C@@H]2[C@@H](O)[C@H](NC(=O)[C@@H](O)CCN)C[C@H](N)[C@H]2O[C@H]2O[C@H](CN)[C@@H](O)[C@H](O)[C@H]2N)[C@H](O)[C@@H](O)[C@@H]1N
[1]
  MIC: 4 µg/mL (≈ 7.03 µM)
[2]
  MIC: 4 µg/mL (≈ 7.03 µM)
[3]
  MIC: 1 µg/mL (≈ 1.76 µM)
[4]
  MIC: ≥ 32 µg/mL
[5]
  MIC: 8 µg/mL (≈ 14.1 µM)
[6]
  MIC: 1 µg/mL (≈ 1.76 µM)
[7]
  MIC: 2 µg/mL (≈ 3.52 µM)
[8]
  MIC: 2 µg/mL (≈ 3.52 µM)
